Assay results taken from ChEMBL document CHEMBL1149866, “Cytotoxic diterpenoids from Euphorbia helioscopia” (J Nat Prod, 2008).

How the values were obtained:
HeLa = assay: Cytotoxicity against human HeLa cells by MTT method; assay type: functional, cell-based
Summary of the method: (§1)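 HeLa (human cervical carcinoma) and MDA-MB-231 (breast tumor) cells; MTT viability read-out run per a previously published protocol; IC50 determined; adriamycin as positive control.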

MDA-MB-231 = assay: Cytotoxicity against human MDA-MB-231 cells by MTT method; assay type: functional, cell-based; summary of the method: as §1

CC(=O)O[C@@H]1C[C@@H](OC(C)=O)C(C)(C)[C@H](O)[C@H]2O[C@@]3(C[C@H](C)[C@H](OC(=O)c4ccccc4)[C@@H]3/C=C/1C)[C@@H](OC(C)=O)[C@H]2C
IC50 (HeLa): > 10 µM
IC50 (MDA-MB-231): > 10 µM

CC(=O)O[C@@H]1[C@H](C)/C=C/C(C)(C)C(=O)C[C@@H](OC(=O)c2ccccc2)/C(CO)=C/[C@H]2[C@@H](OC(=O)c3ccccc3)[C@H](C)C[C@]12OC(C)=O
IC50 (HeLa): > 10 µM
IC50 (MDA-MB-231): > 10 µM

CC(=O)O[C@H]1[C@@H](C)/C=C/C(C)(C)[C@H](O)C[C@@H](O)/C(C)=C/[C@H]2[C@@H](OC(=O)c3ccccc3)[C@@H](C)C[C@@]21O
IC50 (HeLa): > 10 µM
IC50 (MDA-MB-231): > 10 µM

CC(=O)O[C@@H]1[C@H]2O[C@@]3(C[C@H](C)[C@H](OC(=O)c4ccccc4)[C@@H]3/C=C(\C)[C@H](OC(C)=O)C[C@@H](OC(C)=O)C1(C)C)[C@@H](OC(C)=O)[C@H]2C
IC50 (HeLa): > 10 µM
IC50 (MDA-MB-231): > 10 µM

CC(=O)O[C@@H]1C[C@@H](OC(C)=O)C(C)(C)/C=C/[C@H](C)[C@H](OC(C)=O)[C@@]2(O)C[C@H](C)[C@H](OC(=O)c3ccccc3)[C@@H]2/C=C/1CO
IC50 (HeLa): > 10 µM
IC50 (MDA-MB-231): > 10 µM

CC(=O)O[C@@H]1C[C@@H](O)C(C)(C)/C=C/[C@H](C)[C@H](OC(C)=O)[C@@]2(O)C[C@H](C)[C@H](OC(=O)c3ccccc3)[C@@H]2/C=C/1C [EUPHORNIN B]
IC50 (HeLa): > 10 µM
IC50 (MDA-MB-231): > 10 µM

CC(=O)O[C@@H]1C[C@@H](OC(C)=O)C(C)(C)/C=C/[C@H](C)[C@H](OC(C)=O)[C@@]2(O)C[C@H](C)[C@H](OC(=O)c3ccccc3)[C@@H]2/C=C/1C [EUPHORNIN]
IC50 (HeLa): 3.1 µM
IC50 (MDA-MB-231): 13.4 µM

CC(=O)O[C@@H]1[C@H](C)/C=C/C(C)(C)C(=O)C[C@@H](OC(=O)c2ccccc2)/C(C)=C/[C@H]2[C@@H](OC(=O)c3ccccc3)[C@H](C)C[C@]12OC(C)=O [EUPHOSCOPIN C]
IC50 (HeLa): > 10 µM
IC50 (MDA-MB-231): > 10 µM

CC1=C2C=C3CC[C@@H]4C(C)(C)[C@H](O)CC[C@@]4(C)[C@@H]3C[C@H]2OC1=O [HELIOSCOPINOLIDE A]
IC50 (HeLa): 0.11 µM
IC50 (MDA-MB-231): 2.1 µM
